Calls of active or inactive are those of the source. The calls are words filed in the database; no cut-off is given here.
What was measured:
[1] = tested on: Toxoplasma gondii; assay: Antiparasitic activity against wild type tachyzoites of Toxoplasma gondii RH type 1 infected in HFF cells incubated for 20 mins prior to inoculation followed by compound washout at 4 hrs measured after 72 hrs by beta-galactoside reporter assay; format: functional, organism-based; conditions: RH type 1, HFF
In short: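 Type I RH 2F clone (β-gal) in confluent HFF, DMEM with 10% FBS. Compounds diluted from 10 mM DMSO stock into medium with 1% DMSO (also no-compound control). Parasites preincubated 20 min at room temperature with compound, 5×10^2/well added, spun ~300 g 5 min. Washed with warm PBS at 4 h, grown to 72 h. Triton X-100 lysis, chlorophenol red-β-D-galactopyranoside, A570. Triplicates; EC50 from variable-slope sigmoidal fit.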

[2] = Inhibition of Toxoplasma gondii RH full length CDPK1 expressed in Escherichia coli BL21(DE3) using syntide-2 peptide as substrate after 20 mins by ELISA; format: cell-free
In short: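 His-tagged recombinant CDPK1 purified by nickel affinity. Syntide-2-coated plates blocked with 3% BSA. Reaction run 20 min at 30°C in HEPES pH 7.5 with 10 mM MgCl₂, 2.5 mM CaCl₂, 0.1 mM EGTA and 1 mM DTT. Each enzyme used at its half-maximal-activity concentration with ATP at its own Km. Phosphopeptide detected by mAb MS-6E6/HRP-TMB at A450. Triplicates; IC50 from variable-slope sigmoidal fit.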

[3] = tested on: Liver microsomes; assay: Intrinsic clearance in rat liver microsomes assessed per mg of protein after 10 to 60 mins by LC-MS analysis in presence of NADPH; format: ADME, Microsome
[4] = tested on: Liver microsomes; assay: Half life in rat liver microsomes by LC-MS analysis; format: ADME, Microsome
[5] = tested on: Toxoplasma gondii; assay: Antiparasitic activity against Toxoplasma gondii type 2 expressing Pru-LUC infected in Balb/c mouse assessed reduction in number of tissue cysts in brain at 5 mg/kg, […] for 10 days measured after 30 days by fluorescently labeled lectin staining based microscopic analysis relative to control; format: functional, organism-based; set-up: dose 5 mg/kg; conditions: type II
[6] = tested on: Toxoplasma gondii; assay: Antiparasitic activity against trachyzoites of Toxoplasma gondii type 2 expressing Pru-LUC infected in Balb/c mouse assessed as host survival at 5 mg/kg, ip administered for 10 days measured on day 30; conditions: type II
[7] = tested on: Toxoplasma gondii RH; assay: Selectivity ratio of IC50 for Toxoplasma gondii RH CDPK1 G128A mutant to Toxoplasma gondii RH full length CDPK1
[8] = tested on: Toxoplasma gondii RH; assay: Selectivity ratio of IC50 for Toxoplasma gondii RH CDPK1 G128S mutant to Toxoplasma gondii RH full length CDPK1
[9] = tested on: Toxoplasma gondii; assay: Ratio of growth inhibition of Toxoplasma gondii harboring wild type CDPK1 to growth inhibition of Toxoplasma gondii harboring CDPK1 G128M mutant; format: functional
[10] = tested on: Toxoplasma gondii; assay: Antiparasitic activity against Toxoplasma gondii harboring wild type CDPK1 infected in HFF cells incubated for 20 mins prior to infection followed by compound washout at 1 hr measured after 72 hrs by crystal violet staining method; format: functional, organism-based
In short: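 CDPK1-cKO parasites complemented with wild-type CDPK1, grown 72 h with 1 μg/ml ATc and kept in ATc throughout. Parasites pre-incubated 20 min at 37°C in DMEM/10% FBS with compound or 1% DMSO vehicle. 10⁵ per well added to confluent HFF, spun 300g for 2 min, infected 1 h at 37°C, then rinsed 5× with warm PBS. Grown 72 h with ATc; lysis read by crystal violet A570, as % of DMSO control.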

[11] = tested on: Toxoplasma gondii; assay: Antiparasitic activity against tachyzoites of Toxoplasma gondii RH type 1 infected in HFF cells incubated for 4 hrs followed by compound washout measured after 72 hrs by beta-galactoside reporter assay; format: functional, organism-based; conditions: RH type 1, HFF
In short: (§1)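 RH type I 2F clone expressing β-gal; compounds from 10 mM DMSO stocks diluted in medium with 1% DMSO. Parasites preincubated with compound 20 min at room temperature, then 5×10^2/well added to confluent HFF in DMEM/10% FBS and centrifuged. Washed with warm PBS after 4 or 24 h, grown to 72 h. Lysed in 1% Triton X-100; 1 mM chlorophenol red-β-D-galactopyranoside, A570.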

[12] = tested on: Toxoplasma gondii; assay: Antiparasitic activity against tachyzoites of Toxoplasma gondii RH type 1 infected in HFF cells incubated for 24 hrs followed by compound washout measured after 72 hrs by beta-galactoside reporter assay; format: functional, organism-based; in short: as §1

Compound | EC50 [1] [nM] | IC50 [2] [nM] | also measured
CC(C)n1nc(Cc2cc(F)cc(F)c2)c2c(N)ncnc21 | 2070 | 50.9 | –
CC(C)(C)n1nc(Cc2cccc(Cl)c2F)c2c(N)ncnc21 | 360 | 7.37 | CLint [3]: > 350 µL/min/mg; t1/2 [4]: 2.5 min
CC(C)(C)n1nc(Cc2cc(F)cc(F)c2)c2c(N)ncnc21 | 610 | – | Activity [5]: Active; Activity [6]: Active
CC(C)(C)n1nc(Cc2cccc(Br)c2)c2c(N)ncnc21 | 380 | 9.64 | CLint [3]: > 350 µL/min/mg; t1/2 [4]: 3 min
CC(C)(C)n1nc(Cc2cccc(I)c2)c2c(N)ncnc21 | 1120 | 12.9 | –
CC(C)(C)n1nc(-c2cccc3ccccc23)c2c(N)ncnc21 | 700 | – | –
CC(C)(C)n1nc(Cc2cc(F)cc(Cl)c2)c2c(N)ncnc21 | 430 | 13.2 | –
CC(C)n1nc(C(F)c2cccc(Cl)c2Cl)c2c(N)ncnc21 (stereo not drawn) | 2630 | 13.6 | CLint [3]: 107 µL/min/mg; t1/2 [4]: 12.9 min
Cc1cccc(Cc2nn(C(C)(C)C)c3ncnc(N)c23)c1 | 110 | 3.99 | Activity [5]: Active; Activity [6]: Active; Ratio IC50 [7]: 3; Ratio IC50 [8]: 5.6; Ratio [9]: 100; Activity [10]: Active; EC50 [11]: 100 nM
CC(C)(C)n1nc(-c2cccc(OCc3c(Cl)cccc3Cl)c2)c2c(N)ncnc21 | 4530 | 2470 | –
CC(C)n1nc(Cc2cc(F)cc(Cl)c2)c2c(N)ncnc21 | 180 | 4.59 | Ratio [9]: 100; CLint [3]: > 350 µL/min/mg; t1/2 [4]: 2.4 min; Activity [10]: Active
CC(C)(C)n1nc(-c2ccc3c(c2)OCO3)c2c(N)ncnc21 | 620 | 13.8 | –
CC(C)(C)n1nc(-c2cccc(OCc3ccccc3)c2)c2c(N)ncnc21 | 11600 | 374 | –
CC(C)(C)n1nc(Cc2ccc3ccccc3c2)c2c(N)ncnc21 | 1940 | 35.4 | –
CC(C)(C)n1nc(-c2cccc(Oc3ccccc3)c2)c2c(N)ncnc21 | 1320 | 26.6 | –
CC(C)(C)n1nc(Cc2cc(Cl)ccc2F)c2c(N)ncnc21 | 920 | 12.5 | CLint [3]: 250 µL/min/mg; t1/2 [4]: 5.5 min
CC(C)(C)c1ccc(-c2nn(C(C)(C)C)c3ncnc(N)c23)cc1 | 3770 | 1310 | –
CCc1nc(N)nc(N)c1-c1ccc(Cl)cc1 | – | – | Activity [12]: Active
CC(C)(C)n1nc(Cc2ccc(F)c(Cl)c2)c2c(N)ncnc21 | 410 | 8.47 | CLint [3]: > 350 µL/min/mg; t1/2 [4]: 4 min
CC(C)n1nc(C(O)c2cccc(Cl)c2Cl)c2c(N)ncnc21 (stereo not drawn) | 9460 | 200 | CLint [3]: 68 µL/min/mg; t1/2 [4]: 20.2 min
CC(C)(C)n1nc(Cc2cccc(Cl)c2Cl)c2c(N)ncnc21 | 380 | 3.38 | –
CC(C)n1nc(Cc2cc(Cl)ccc2F)c2c(N)ncnc21 | 6730 | 92.4 | –
CC(C)n1nc(Cc2cccc(Cl)c2Cl)c2c(N)ncnc21 | 250 | 2.38 | Activity [5]: Active; Activity [6]: Active; Ratio [9]: 100; CLint [3]: 190 µL/min/mg; t1/2 [4]: 7 min; Activity [10]: Active
CC(C)(C)n1nc(Cc2cccc(Cl)c2)c2c(N)ncnc21 | 30 | – | Activity [5]: Active; Activity [6]: Active; Activity [10]: Active
CC(C)n1nc(Cc2cccc(Cl)c2F)c2c(N)ncnc21 | 1400 | 1.43 | –
CC(C)n1nc(Cc2ccc(F)c(Cl)c2)c2c(N)ncnc21 | 560 | 13.1 | –
CC(C)(C)n1nc(Cc2cccc3ccccc23)c2c(N)ncnc21 | 1310 | – | –

Reference: ChEMBL document CHEMBL2321856, “Optimizing small molecule inhibitors of calcium-dependent protein kinase 1 to prevent infection by Toxoplasma gondii” (J Med Chem, 2013)
